In ChEMBL document CHEMBL3632558, “Synthesis, antimycobacterial and antibacterial activity of l-[(1R,2S)-2-fluorocyclopropyl]naphthyridone derivatives containing an oxime-functionalized pyrrolidine moiety” (2015):
≈ marks a conversion by molar mass, not a printed value.

Tests used:
Assay type in all cases: functional
Enterococcus faecalis [1] = experiment: Antibacterial activity against Enterococcus faecalis 14-2 after 18 to 24 hrs
In short: (§1)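 MIC by standard NCCLS reference procedure (M100-S11); lowest concentration of compound inhibiting visible bacterial growth after incubation at 35 °C for 18–24 h, read as complete inhibition of growth. Ciprofloxacin, levofloxacin and moxifloxacin run alongside as reference agents.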

Enterococcus faecium [2] = experiment: Antibacterial activity against Enterococcus faecium 14-1 after 18 to 24 hrs; in short: as §1
Enterococcus faecium [3] = experiment: Antibacterial activity against Enterococcus faecium 14-5 after 18 to 24 hrs; in short: as §1
Enterococcus faecium [4] = experiment: Antibacterial activity against Enterococcus faecium 14-6 after 18 to 24 hrs; in short: as §1
Escherichia coli [5] = experiment: Antibacterial activity against Escherichia coli ATCC 25922 after 18 to 24 hrs; in short: as §1
Klebsiella pneumoniae [6] = experiment: Antibacterial activity against ESBL-positive Klebsiella pneumoniae 14-17 after 18 to 24 hrs; in short: as §1
Klebsiella pneumoniae [7] = experiment: Antibacterial activity against ESBL-positive Klebsiella pneumoniae 14-18 after 18 to 24 hrs; in short: as §1
Klebsiella pneumoniae [8] = experiment: Antibacterial activity against ESBL-positive Klebsiella pneumoniae 14-19 after 18 to 24 hrs; in short: as §1
Klebsiella pneumoniae [9] = experiment: Antibacterial activity against Klebsiella pneumoniae 14-1 after 18 to 24 hrs; in short: as §1
Klebsiella pneumoniae [10] = experiment: Antibacterial activity against Klebsiella pneumoniae 14-2 after 18 to 24 hrs; in short: as §1
Klebsiella pneumoniae [11] = experiment: Antibacterial activity against Klebsiella pneumoniae 14-3 after 18 to 24 hrs; in short: as §1
Klebsiella pneumoniae [12] = experiment: Antibacterial activity against Klebsiella pneumoniae 14-4 after 18 to 24 hrs; in short: as §1
Staphylococcus aureus [13] = experiment: Antibacterial activity against methicillin-sensitive Staphylococcus aureus 14-2 after 18 to 24 hrs; in short: as §1
Staphylococcus aureus [14] = experiment: Antibacterial activity against methicillin-sensitive Staphylococcus aureus 14-4 after 18 to 24 hrs; in short: as §1
Staphylococcus aureus [15] = experiment: Antibacterial activity against methicillin-resistant Staphylococcus aureus 14-4 after 18 to 24 hrs
[16] = test system: Staphylococcus epidermidis; experiment: Antibacterial activity against methicillin-sensitive Staphylococcus epidermidis 14-2 after 18 to 24 hrs; in short: as §1
[17] = test system: Staphylococcus epidermidis; experiment: Antibacterial activity against methicillin-resistant Staphylococcus epidermidis 14-21 after 18 to 24 hrs
[18] = test system: Staphylococcus epidermidis; experiment: Antibacterial activity against methicillin-resistant Staphylococcus epidermidis 14-22 after 18 to 24 hrs
[19] = test system: Staphylococcus epidermidis; experiment: Antibacterial activity against methicillin-resistant Staphylococcus epidermidis 14-37 after 18 to 24 hrs
[20] = test system: Staphylococcus epidermidis; experiment: Antibacterial activity against methicillin-resistant Staphylococcus epidermidis 14-39 after 18 to 24 hrs
Streptococcus pneumoniae = experiment: Antibacterial activity against Streptococcus pneumoniae ATCC 19615 after 18 to 24 hrs; in short: as §1
Enterococcus faecalis [21] = experiment: Antibacterial activity against Enterococcus faecalis 14-1 after 18 to 24 hrs; in short: as §1
[22] = test system: Mycobacterium tuberculosis; experiment: Antimycobacterial activity against Mycobacterium tuberculosis H37Rv ATCC 27294 by alamar blue assay
In short: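 Microplate Alamar Blue Assay; MIC is the lowest concentration giving ≥90% reduction in fluorescence relative to the mean of replicate bacterium-only controls. MDR strain 6133 is resistant to isoniazid and rifampicin.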

Enterococcus faecium [23] = experiment: Antibacterial activity against Enterococcus faecium 14-2 after 18 to 24 hrs; in short: as §1
Escherichia coli [24] = experiment: Antibacterial activity against ESBL-positive Escherichia coli 14-1 after 18 to 24 hrs; in short: as §1
Escherichia coli [25] = experiment: Antibacterial activity against ESBL-positive Escherichia coli 14-2 after 18 to 24 hrs; in short: as §1
Escherichia coli [26] = experiment: Antibacterial activity against Escherichia coli 14-1 after 18 to 24 hrs; in short: as §1
Escherichia coli [27] = experiment: Antibacterial activity against Escherichia coli 14-2 after 18 to 24 hrs; in short: as §1
Staphylococcus aureus [28] = experiment: Antibacterial activity against Staphylococcus aureus CMCC 26003 after 18 to 24 hrs; in short: as §1
Staphylococcus aureus [29] = experiment: Antibacterial activity against methicillin-sensitive Staphylococcus aureus 14-1 after 18 to 24 hrs; in short: as §1
Staphylococcus aureus [30] = experiment: Antibacterial activity against methicillin-sensitive Staphylococcus aureus 14-3 after 18 to 24 hrs; in short: as §1
Staphylococcus aureus [31] = experiment: Antibacterial activity against methicillin-resistant Staphylococcus aureus 14-5 after 18 to 24 hrs
Pseudomonas aeruginosa [32] = experiment: Antibacterial activity against Pseudomonas aeruginosa ATCC 27853 after 18 to 24 hrs; in short: as §1
Pseudomonas aeruginosa [33] = experiment: Antibacterial activity against Pseudomonas aeruginosa 14-9 after 18 to 24 hrs; in short: as §1
Pseudomonas aeruginosa [34] = experiment: Antibacterial activity against Pseudomonas aeruginosa 14-14 after 18 to 24 hrs; in short: as §1
Pseudomonas aeruginosa [35] = experiment: Antibacterial activity against Pseudomonas aeruginosa 14-15 after 18 to 24 hrs; in short: as §1
Pseudomonas aeruginosa [36] = experiment: Antibacterial activity against Pseudomonas aeruginosa 14-16 after 18 to 24 hrs; in short: as §1
Pseudomonas aeruginosa [37] = experiment: Antibacterial activity against Pseudomonas aeruginosa 14-19 after 18 to 24 hrs; in short: as §1

SMILES | MIC (Enterococcus faecalis [1]) [µg/mL] | MIC (Enterococcus faecium [2]) [µg/mL] | MIC (Enterococcus faecium [3]) [µg/mL] | MIC (Enterococcus faecium [4]) [µg/mL] | MIC (Klebsiella pneumoniae [6]) [µg/mL] | MIC (Klebsiella pneumoniae [7]) [µg/mL] | MIC (Klebsiella pneumoniae [8]) [µg/mL] | MIC (Klebsiella pneumoniae [9]) [µg/mL] | MIC (Klebsiella pneumoniae [10]) [µg/mL] | MIC (Klebsiella pneumoniae [11]) [µg/mL] | MIC (Klebsiella pneumoniae [12]) [µg/mL] | MIC (Staphylococcus aureus [13]) [µg/mL] | MIC (Staphylococcus aureus [14]) [µg/mL] | MIC (Staphylococcus aureus [15]) [µg/mL] | MIC [16] [µg/mL] | MIC [17] [µg/mL] | MIC [18] [µg/mL] | MIC [19] [µg/mL] | MIC [20] [µg/mL] | MIC (Enterococcus faecalis [21]) [µg/mL] | further results
O=C(O)c1cn(C2CC2)c2cc(N3CCNCC3)c(F)cc2c1=O [CIPROFLOXACIN] | 1 (≈ 3.02 µM) | 64 (≈ 193 µM) | 128 (≈ 386 µM) | > 128 | 4 (≈ 12.1 µM) | 0.25 (≈ 0.754 µM) | 64 (≈ 193 µM) | 32 (≈ 96.6 µM) | 16 (≈ 48.3 µM) | 128 (≈ 386 µM) | 32 (≈ 96.6 µM) | 0.25 (≈ 0.754 µM) | 0.5 (≈ 1.51 µM) | > 128 | > 128 | 64 (≈ 193 µM) | 128 (≈ 386 µM) | 128 (≈ 386 µM) | 128 (≈ 386 µM) | 128 (≈ 386 µM) | MIC (Escherichia coli [5]): < 0.008 µg/mL; MIC (Streptococcus pneumoniae): 2 µg/mL (≈ 6.04 µM)
NNC(=O)c1ccncc1 [ISONIAZID] |  |  |  |  |  |  |  |  |  |  |  |  |  |  |  |  |  |  |  |  | MIC90 [22]: 0.049 µg/mL (≈ 0.357 µM)
C[C@H]1COc2c(N3CCN(C)CC3)c(F)cc3c(=O)c(C(=O)O)cn1c23.C[C@H]1COc2c(N3CCN(C)CC3)c(F)cc3c(=O)c(C(=O)O)cn1c23.O [LEVOFLOXACIN] | 1 | 16 | 64 | 64 | 4 |  | 64 | 16 | 8 | 16 | 8 | 0.25 | 0.5 | 64 | 128 | 64 | 32 | 64 | 64 | 128 | MIC (Enterococcus faecium [23]): 32 µg/mL; MIC (Escherichia coli [24]): 2 µg/mL; MIC (Escherichia coli [25]): 8 µg/mL; MIC (Escherichia coli [26]): 4 µg/mL; MIC (Escherichia coli [27]): 4 µg/mL; MIC (Staphylococcus aureus [28]): 0.125 µg/mL; MIC (Staphylococcus aureus [29]): 8 µg/mL; MIC (Staphylococcus aureus [30]): 0.125 µg/mL; MIC (Staphylococcus aureus [31]): 8 µg/mL
COc1c(N2C[C@@H]3CCCN[C@@H]3C2)c(F)cc2c(=O)c(C(=O)O)cn(C3CC3)c12 [MOXIFLOXACIN] | 0.5 (≈ 1.25 µM) | 8 (≈ 19.9 µM) | 8 (≈ 19.9 µM) | 8 (≈ 19.9 µM) | 8 (≈ 19.9 µM) | 1 (≈ 2.49 µM) | 64 (≈ 159 µM) | 8 (≈ 19.9 µM) | 16 (≈ 39.9 µM) | 32 (≈ 79.7 µM) | 16 (≈ 39.9 µM) | 0.06 (≈ 0.149 µM) | < 0.008 | 16 (≈ 39.9 µM) | 32 (≈ 79.7 µM) | 32 (≈ 79.7 µM) | 8 (≈ 19.9 µM) | 8 (≈ 19.9 µM) | 8 (≈ 19.9 µM) | 32 (≈ 79.7 µM) | MIC (Pseudomonas aeruginosa [32]): 2 µg/mL (≈ 4.98 µM); MIC (Pseudomonas aeruginosa [33]): 4 µg/mL (≈ 9.96 µM); MIC (Pseudomonas aeruginosa [34]): 16 µg/mL (≈ 39.9 µM); MIC (Pseudomonas aeruginosa [35]): 16 µg/mL (≈ 39.9 µM); MIC (Pseudomonas aeruginosa [36]): 8 µg/mL (≈ 19.9 µM); MIC (Pseudomonas aeruginosa [37]): 1 µg/mL (≈ 2.49 µM); MIC (Staphylococcus aureus [28]): 0.06 µg/mL (≈ 0.149 µM); MIC (Staphylococcus aureus [29]): 4 µg/mL (≈ 9.96 µM); MIC (Staphylococcus aureus [30]): < 0.008 µg/mL; MIC (Staphylococcus aureus [31]): 8 µg/mL (≈ 19.9 µM); MIC (Streptococcus pneumoniae): 0.015 µg/mL (≈ 0.0374 µM)
CO[C@H]1/C=C/O[C@@]2(C)Oc3c(C)c(O)c4c(O)c(c(/C=N/N5CCN(C)CC5)c(O)c4c3C2=O)NC(=O)/C(C)=C\C=C\[C@H](C)[C@H](O)[C@@H](C)[C@@H](O)[C@@H](C)[C@H](OC(C)=O)[C@@H]1C [RIFAMPIN] |  |  |  |  |  |  |  |  |  |  |  |  |  |  |  |  |  |  |  |  | MIC90 [22]: 0.05 µg/mL (≈ 0.0608 µM)
